Calls of active or inactive are those of the source.
Experiments:
Format in all cases: functional, organism-based
Enterococcus faecium = test: Antibacterial activity against Enterococcus faecium ATCC 19734 up to 128 ug/ml after 16 to 20 hrs by broth microdilution assay
Summary of the method: (§1)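 MIC testing across a concentration series whose top concentration was 128 μg/mL. The E. faecium strain is NCTC 7171 (ATCC 19734). The testing method follows an earlier report.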

Acinetobacter baumannii = test: Antibacterial activity against Acinetobacter baumannii ATCC 17961 up to 128 ug/ml after 16 to 20 hrs by broth microdilution assay; summary of the method: as §1
Escherichia coli = test: Antibacterial activity against Escherichia coli ATCC 25922 up to 128 ug/ml after 16 to 20 hrs by broth microdilution assay; summary of the method: as §1
Pseudomonas aeruginosa = test: Antibacterial activity against Pseudomonas aeruginosa ATCC 27853 up to 128 ug/ml after 16 to 20 hrs by broth microdilution assay; summary of the method: as §1
Staphylococcus aureus = test: Antibacterial activity against Staphylococcus aureus ATCC 29213 up to 128 ug/ml after 16 to 20 hrs by broth microdilution assay; summary of the method: as §1
Klebsiella pneumoniae = test: Antibacterial activity against Klebsiella pneumoniae ATCC 700603 up to 128 ug/ml after 16 to 20 hrs by broth microdilution assay; summary of the method: as §1
Klebsiella aerogenes = test: Antibacterial activity against Enterobacter aerogenes ATCC 35029 up to 128 ug/ml after 16 to 20 hrs by broth microdilution assay; summary of the method: as §1

Measured: Activity

Cc1cc(=O)[nH]c2nc(CC(=O)c3ccccc3)nn12
inactive: all assays above

Cc1cc(=O)n2c(CC(=O)c3ccccc3)nnc2[nH]1
inactive: all assays above

Cc1cc(=O)n2nc(CC(=O)c3ccccc3)nc2[nH]1
inactive: all assays above

Cc1cc(=O)[nH]c2nnc(CC(=O)c3ccccc3)n12
inactive: all assays above
